Screening results (PubChem BioAssay)
Most compounds without a hit are left out; they make up all but 3.6% or so of the library.
SENP1 FRET inh: inhibitors of human SENP1 SUMO protease catalytic domain; Q9P0U3; recombinant SENP1 catalytic domain, CyPet-SUMO1-YPet FRET cleavage; inhibition, % at 10 µM; actives 0.21% (n = 360,000);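 active = inhibition at least 30% at 10 µM, raw YFP signal under a set limit, fluorescence ratio 0.5 to 1.5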
Target sequence (Q9P0U3 419-644 limits assumed): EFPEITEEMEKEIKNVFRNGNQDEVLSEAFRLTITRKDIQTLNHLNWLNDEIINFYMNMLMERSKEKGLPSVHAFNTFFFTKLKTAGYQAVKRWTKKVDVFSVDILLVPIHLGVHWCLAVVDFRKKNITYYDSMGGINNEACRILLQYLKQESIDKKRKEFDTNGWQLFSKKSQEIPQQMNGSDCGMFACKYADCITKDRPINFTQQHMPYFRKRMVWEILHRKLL
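Test system: recombinant human SENP1 catalytic domain, His6-tagged / Medium: pH 8 Tris buffer with EDTA, NaCl, BME, BSA, NP40, catalase / Also added: SUMO1 FRET substrate flanked by Cypet and Ypet, 25 nM / Times: 50 min reaction at room temperature / Signal: FRET, CFP and YFP emission / Control set: no-enzyme low control and enzyme-plus-DMSO high control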
NR3A LBD binder: modulators (binders) of human NR3A ligand-binding domain; NR3A LBD differential scanning fluorimetry, Tm shift; 0% = protein alone, 100% = glycine-bound protein; Tm shift relative to glycine control, % at 25 µM; actives 2.5% (n = 340,000);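 active = melting temperature shift of at least 10% of the positive control shift, at one fixed dose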
UCH37 DUB inh: human UCH37 deubiquitinating enzyme inhibition | purified proteasome/UCH37, Ub-AMC cleavage fluorescence | Q9Y5K5 | actives 0.33% (n = 330,000) | inhibition, % (no concentration beside the values);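 active = mean inhibition over replicate wells above about 20%, limit read from the data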
Target sequence (Q9Y5K5 whole entry, looked up): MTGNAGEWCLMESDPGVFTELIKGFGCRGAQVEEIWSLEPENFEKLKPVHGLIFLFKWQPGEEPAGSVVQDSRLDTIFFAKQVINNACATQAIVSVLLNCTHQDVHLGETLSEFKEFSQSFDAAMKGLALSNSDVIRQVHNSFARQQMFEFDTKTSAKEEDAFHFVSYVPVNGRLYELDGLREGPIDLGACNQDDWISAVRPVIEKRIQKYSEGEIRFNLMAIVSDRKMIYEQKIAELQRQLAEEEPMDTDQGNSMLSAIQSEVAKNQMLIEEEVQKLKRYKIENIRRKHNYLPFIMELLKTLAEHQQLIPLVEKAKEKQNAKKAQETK
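System: Proteasome-associated human UCH37 deubiquitinase; Input: 0.15 nM proteasome in added enzyme buffer; Also added: Ub-AMC substrate from 1 µM stock; Incubation: 30 min compound-proteasome preincubation then 25 min substrate reaction, room temperature; Detection: fluorescence, ex 355 nm, em 460 nm; Read-out: % inhibition of Ub-AMC cleavage fluorescence; Benchmarks: no-proteasome and no-compound wells.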
NadD inh: blocks S. aureus nicotinate mononucleotide adenylyltransferase | purified NadD enzyme, colorimetric absorbance read-out | inhibition, % at 20 µM | AID 602399 | actives 0.78% (n = 360,000); in the data active = inhibition above about 26%
ATG4B inhibitor: blocks human ATG4B protease cleavage of LC3 substrate. Q9Y4P1. ATG4B cleavage of LC3-PLA2, NBD-HPC fluorescence, 1 h. inhibition, % at 8.33 µM. actives 0.51% (n = 340,000); in the data active = inhibition above about 40%
Hits are given with their value.

For CS(=O)(=O)N(Cc1ccc(C(=O)NN=C2CCCCCC2)cc1)c1ccccc1 the results were SENP1 FRET inh inactive, NR3A LBD binder 12.7, UCH37 DUB inh inactive, NadD inh inactive and ATG4B inhibitor inactive.
For COc1ccc(CNC(=S)NN=Cc2ccc(O)c(OC)c2)cc1 the results were UCH37 DUB inh inactive.
`O=S(=O)(Nc1ccc(-n2cccc2)cc1)c1ccc(Cl)cc1Cl` gave SENP1 FRET inh inactive, NR3A LBD binder 14, UCH37 DUB inh inactive, NadD inh inactive and ATG4B inhibitor inactive.
For CC(=O)[C@]1(O)Cc2c(O)c3c(c(O)c2[C@@H](O[C@H]2C[C@H](N)[C@H](O)[C@H](C)O2)C1)C(=O)c1ccccc1C3=O the results were NR3A LBD binder inactive, UCH37 DUB inh inactive and ATG4B inhibitor inactive.
For CCS(=O)(=O)N1CCN(c2ccc([N+](=O)[O-])c(N3CCOCC3)c2)CC1 the results were SENP1 FRET inh inactive, NR3A LBD binder 15.8, UCH37 DUB inh inactive, NadD inh inactive and ATG4B inhibitor inactive.
`Fc1ccc2nc(Nc3nc4cc5c(cc4s3)OCO5)sc2c1` gave SENP1 FRET inh inactive, NR3A LBD binder 31, UCH37 DUB inh inactive, NadD inh inactive and ATG4B inhibitor inactive.
COc1ccc(C=NNC(=O)c2snnc2C)c(OC)c1OC was read as UCH37 DUB inh inactive.
`O=C1C=CC2=C3c4cc(O)c(O)cc4CC3(O)COC2=C1O` (stereo not drawn) gave SENP1 FRET inh inactive, NR3A LBD binder inactive, NadD inh 48 and ATG4B inhibitor inactive.
For COc1ccc(NC(=S)Nc2nc(CC(=O)Nc3ccccc3OC)cs2)cc1 the results were SENP1 FRET inh inactive, NR3A LBD binder inactive, UCH37 DUB inh inactive, NadD inh inactive and ATG4B inhibitor inactive.
Screening Cc1cccc(Cc2cnc(NC(=O)CN3C(=O)/C(=C/c4ccccc4)SC3=S)s2)c1 returned SENP1 FRET inh inactive, NR3A LBD binder inactive, UCH37 DUB inh inactive, NadD inh 31.0 and ATG4B inhibitor inactive.
For Cc1onc(-c2ccccc2Cl)c1C(=O)Nc1ccccc1 the results were SENP1 FRET inh inactive, NR3A LBD binder inactive, UCH37 DUB inh inactive, NadD inh inactive and ATG4B inhibitor inactive.
`Nc1nonc1-n1nnc(C(=O)NN=Cc2cccc(Cl)c2Cl)c1CN1CCCC1` gave UCH37 DUB inh inactive.
For O=C(CSc1nc2ccccc2s1)NN=Cc1ccc(C(=O)O)cc1 the results were UCH37 DUB inh inactive.
Screening CCOc1ccc(C(Nc2ccc(C)cc2)P2(=O)OCCC(C)O2)cc1 (stereo not drawn) returned SENP1 FRET inh inactive, NR3A LBD binder inactive, UCH37 DUB inh 30, NadD inh inactive and ATG4B inhibitor inactive.
For N#CC(C#N)=Cc1cn(-c2ncc(C(F)(F)F)cc2Cl)c2ccccc12 the results were SENP1 FRET inh inactive, NR3A LBD binder inactive, UCH37 DUB inh inactive, NadD inh inactive and ATG4B inhibitor inactive.
For CCCOc1ccc(CNC(=S)Nc2ccccc2)cc1Cl the results were SENP1 FRET inh inactive, NR3A LBD binder 18, UCH37 DUB inh inactive, NadD inh inactive and ATG4B inhibitor inactive.
COc1ccc(C=NNC(=O)c2cc3c(ccc4ccccc43)o2)cc1O was read as UCH37 DUB inh inactive.
For O=C(NN/C(=N/S(=O)(=O)c1ccc(Cl)cc1)c1ccccc1)c1ccc(O)cc1 the results were SENP1 FRET inh inactive, NR3A LBD binder 37.0, UCH37 DUB inh inactive, NadD inh inactive and ATG4B inhibitor inactive.
O=C1N/C(=N\N=Cc2cccnc2)SC1Cc1ccc(SC(F)F)cc1 (stereo not drawn) was read as UCH37 DUB inh inactive.
Screening COc1ccc(CNC(=S)Nc2ccccc2)cc1Cl returned SENP1 FRET inh inactive, NR3A LBD binder inactive, UCH37 DUB inh inactive, NadD inh inactive and ATG4B inhibitor inactive.
`COc1cc2c(cc1NC(=O)CSc1ccccc1)oc1ccccc12` gave SENP1 FRET inh inactive, NR3A LBD binder 35, UCH37 DUB inh inactive, NadD inh inactive and ATG4B inhibitor inactive.
Cc1ccc(N2CC(=O)N(NC(=O)Nc3ccc(Cl)c(Cl)c3)CC2=O)cc1 was read as SENP1 FRET inh inactive, NR3A LBD binder 13.3, UCH37 DUB inh inactive, NadD inh inactive and ATG4B inhibitor inactive.
CC(=NNc1nccnc1Cl)c1ccc(O)c(C)c1 was read as UCH37 DUB inh inactive.
For ON=C1CCCc2c1nc(-c1ccccc1F)n2O the results were UCH37 DUB inh inactive.
Screening COc1ccc2nc(NC(=O)Nc3ccccc3)sc2c1 returned SENP1 FRET inh inactive, NR3A LBD binder 23, UCH37 DUB inh inactive, NadD inh inactive and ATG4B inhibitor inactive.
Screening O=C(Cc1ccc(Cl)cc1)Nc1ccc(S(=O)(=O)Nc2cnc3ccccc3n2)cc1 returned SENP1 FRET inh inactive, NR3A LBD binder 10, NadD inh inactive and ATG4B inhibitor inactive.
For O=C(Nc1ccc(Cl)cc1)NN1CC(=O)N(c2cccc(C(F)(F)F)c2)CC1=O the results were SENP1 FRET inh inactive, NR3A LBD binder 30.2, UCH37 DUB inh inactive, NadD inh inactive and ATG4B inhibitor inactive.
Screening O=C1NCC(c2ccccc2)C1C(=O)NN=Cc1ccc(-c2cccc(Cl)c2Cl)o1 (stereo not drawn) returned UCH37 DUB inh inactive.
For COCc1ccc(C(=O)N2CCCC(N(C)CCc3ccc(OC)c(OC)c3)C2)s1 (stereo not drawn) the results were SENP1 FRET inh inactive, NR3A LBD binder 14.4, UCH37 DUB inh inactive, NadD inh inactive and ATG4B inhibitor inactive.
`CC(=NOCON=C(C)c1ccc(F)cc1)c1ccc(F)cc1` gave UCH37 DUB inh inactive.
For CC(=O)NN=Cc1cc(C(C)C)cc(C=NNC(C)=O)c1O the results were UCH37 DUB inh inactive.
Screening Cc1ccc(C(=O)Nc2ccc(Cl)cn2)cc1S(=O)(=O)N1CCOCC1 returned SENP1 FRET inh inactive, NR3A LBD binder 18.7, UCH37 DUB inh inactive, NadD inh inactive and ATG4B inhibitor inactive.
COc1ccc(NC(=S)NNC(=O)CNc2ccc(Cl)cc2)cc1 was read as SENP1 FRET inh inactive, NR3A LBD binder 12, UCH37 DUB inh inactive, NadD inh inactive and ATG4B inhibitor inactive.
`CNC(=S)NN=Cc1ccc(OCC(=O)Nc2c(C)cc(C)cc2C)c(OC)c1` gave UCH37 DUB inh inactive.
COC(=O)C(=NNc1ccccc1OC)N1CCCc2ccccc21 was read as UCH37 DUB inh inactive.
